Experimental data published in ChEMBL document CHEMBL4842360, “Discovery of a Bicyclic Peptidyl Pan-Ras Inhibitor” (J Med Chem, 2021).
Activity calls are given as the source filed them. No cut-off for these calls is given here. Numbered stars: 1 amine (or outer) side, 2 acyl side, 3 side chain; on linkers, the order of the positions; unused ones are H or OH. Bridge positions count the residues as written; N and C are the ends. Square brackets hold non-standard residues; d marks the D form. Peptide text beside a SMILES is read from it. Trimesoyl = O=C(c1cc(C(=O)[*:2])cc(C(=O)[*:3])c1)[*:1]; d2Nal = N[C@H](Cc1ccc2ccccc2c1)C(=O)O; Phg = N[C@H](C(=O)O)c1ccccc1; Orn = NCCC[C@H](N)C(=O)O; Dap = NC[C@H](N)C(=O)O

Key:
NCI-H358 [1] = experiment: Induction of apoptosis in human NCI-H358 cells assessed as late apoptotic cells at 1 uM incubated for 24 hrs by Alexa Fluor 488 annexin V/propidium iodide staining based assay (reference value: […]); type: functional
[2] = molecular target: T1, Tyrosine-protein phosphatase non-receptor type 1 (Homo sapiens) (UniProt P18031); experiment: Binding affinity to PTP1B (unknown origin)
T1 sequence (whole entry): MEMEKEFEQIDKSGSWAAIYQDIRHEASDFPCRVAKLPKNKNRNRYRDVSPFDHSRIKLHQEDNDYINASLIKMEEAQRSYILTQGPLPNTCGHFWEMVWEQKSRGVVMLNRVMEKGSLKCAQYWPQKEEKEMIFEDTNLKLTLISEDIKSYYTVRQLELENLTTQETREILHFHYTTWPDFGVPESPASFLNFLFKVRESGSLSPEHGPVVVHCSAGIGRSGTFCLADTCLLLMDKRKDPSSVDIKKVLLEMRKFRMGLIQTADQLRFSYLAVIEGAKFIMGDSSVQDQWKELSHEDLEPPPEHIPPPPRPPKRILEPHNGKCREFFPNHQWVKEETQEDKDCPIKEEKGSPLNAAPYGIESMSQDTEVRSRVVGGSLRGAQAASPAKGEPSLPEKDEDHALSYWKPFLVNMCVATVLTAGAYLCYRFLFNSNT
In short: (§1)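 Fluorescein-labeled peptide (100 nM) incubated 1 h at RT with varying concentrations of control protein (BSA, GST-RBD, PNP, PTP1B or MDM2). KD derived from fluorescence polarization titration curves.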

NCI-H358 [3] = experiment: Induction of apoptosis in human NCI-H358 cells assessed as early apoptotic cells at 1 uM incubated for 24 hrs by Alexa Fluor 488 annexin V/propidium iodide staining based assay (reference value: 3.05%); type: functional
[4] = Drug distribution in human A549 cells assessed as fluorescent puncta in cytoplasmic region at 5 uM incubated for 2 hrs by live-cell confocal microscopy; type: ADME, cell-based; settings: a549, 2 h
In short: (§2)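 HeLa, H358 or A549 cells treated with 5 μM fluorescein-labeled peptide for 2 h, then imaged by live-cell confocal microscopy for intracellular fluorescence pattern.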

NCI-H358 [5] = experiment: Induction of apoptosis in human NCI-H358 cells assessed as late apoptotic cells at 10 uM incubated for 24 hrs by Alexa Fluor 488 annexin V/propidium iodide staining based assay (reference value: […]); type: functional
NCI-H358 [6] = experiment: Induction of apoptosis in human NCI-H358 cells assessed as live cells at 10 uM incubated for 24 hrs by Alexa Fluor 488 annexin V/propidium iodide staining based assay (reference value: 87%); type: functional
A549 [7] = experiment: Antitumor activity against human A549 cells xenografted in mouse assessed as average tumor volume at 5 mg/kg, iv administered for 9 days measured every other day (reference value: 100 mm3); type: functional; settings: time 9 day
In short: (§3)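 Nude mice given ~1.5 million A549 cells subcutaneously. Once tumors reached ~40 mm3, groups of n = 6 received peptide at 1 or 5 mg/kg/day or PBS vehicle by tail-vein injection for 9 days. Tumor volume was tracked, and tumors were weighed at harvest.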

NIH3T3 = experiment: Cytotoxicity against mouse NIH3T3 cells incubated for 96 hrs by CellTiter-Glo2 assay; type: cell-based; settings: NIH3T3, 96 h
In short: (§4)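 Cells plated at 5,000/well, grown overnight, then exposed to serially diluted peptide (0–40 μM) in medium with 10% FBS for 96 h at 37 °C, 5% CO2. Viability read by CellTiter-Glo 2.0 luminescence after 15 min at RT.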

NCI-H358 [8] = experiment: Induction of apoptosis in human NCI-H358 cells assessed as early apoptotic cells at 10 uM incubated for 24 hrs by Alexa Fluor 488 annexin V/propidium iodide staining based assay (reference value: 3.05%); type: functional
[9] = Toxicity in mouse xenografted with human A549 cells assessed as effect on body weight at 1 to 5 mg/kg, iv administered for 9 days; type: organism-based; settings: in vivo, 216 h, dose 1-5 mg/kg, time 9 day
In short: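 About 1.5 million A549 cells given subcutaneously to nude mice. Dosing began once tumors reached ~40 mm3, with n = 6 per group. Mice received 1 or 5 mg/kg per day or vehicle (PBS) by tail-vein injection for 9 days. Body weight was monitored alongside tumor volume and weight at harvest.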

[10] = molecular target: T2, Purine nucleoside phosphorylase (Homo sapiens) (UniProt P00491); experiment: Binding affinity to purine nucleoside phosphorylase (unknown origin); in short: as §1
T2 sequence (whole entry): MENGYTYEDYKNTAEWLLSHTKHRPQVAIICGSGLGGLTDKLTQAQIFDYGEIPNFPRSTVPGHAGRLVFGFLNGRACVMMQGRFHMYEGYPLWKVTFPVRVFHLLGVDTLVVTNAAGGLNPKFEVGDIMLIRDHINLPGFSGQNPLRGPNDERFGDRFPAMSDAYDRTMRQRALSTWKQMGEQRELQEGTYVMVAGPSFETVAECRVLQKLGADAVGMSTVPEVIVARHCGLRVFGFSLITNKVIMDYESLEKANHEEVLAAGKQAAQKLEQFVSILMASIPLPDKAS

Albumin = Albumin (Bos taurus, UniProt P02769); experiment: Binding affinity to bovine serum albumin; type: ADME; in short: as §1
Sequence of Albumin (P02769 whole entry): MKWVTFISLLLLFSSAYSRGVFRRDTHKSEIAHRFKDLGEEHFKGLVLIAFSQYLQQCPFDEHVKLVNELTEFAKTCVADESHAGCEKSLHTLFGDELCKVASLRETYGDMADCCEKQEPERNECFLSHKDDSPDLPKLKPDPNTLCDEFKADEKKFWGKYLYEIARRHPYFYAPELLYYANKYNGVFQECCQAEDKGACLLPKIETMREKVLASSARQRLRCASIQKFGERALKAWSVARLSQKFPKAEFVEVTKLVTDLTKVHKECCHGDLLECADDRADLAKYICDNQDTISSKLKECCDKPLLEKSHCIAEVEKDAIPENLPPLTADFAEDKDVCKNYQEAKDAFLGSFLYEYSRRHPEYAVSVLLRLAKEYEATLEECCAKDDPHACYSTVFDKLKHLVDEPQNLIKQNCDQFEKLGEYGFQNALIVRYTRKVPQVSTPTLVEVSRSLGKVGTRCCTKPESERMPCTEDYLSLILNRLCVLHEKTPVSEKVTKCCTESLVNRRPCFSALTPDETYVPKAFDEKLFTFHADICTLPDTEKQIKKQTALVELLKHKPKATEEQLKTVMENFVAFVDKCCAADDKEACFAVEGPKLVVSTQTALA

[11] = Drug distribution in human NCI-H358 cells assessed as fluorescent puncta in cytoplasmic region at 5 uM incubated for 2 hrs by live-cell confocal microscopy; type: ADME, cell-based; settings: nci-h358, 2 h; in short: as §2
A549 [12] = experiment: Antiproliferative activity against human A549 cells harboring KRAS G12S mutant incubated for 96 hrs by CellTiter-Glo2 assay; type: functional, cell-based; settings: A549, 96 h; in short: as §4
NCI-H358 [13] = experiment: Antitumor activity against human NCI-H358 cells xenografted in mouse assessed as reduction in ERK phosphorylation at 1 to 5 mg/kg, iv administered for 9 days measured every other day by immunohistochemical staining method; type: functional, organism-based; settings: dose 1-5 mg/kg, time 9.0 day
[14] = molecular target: E3 ubiquitin-protein ligase Mdm2 (Homo sapiens) (UniProt Q00987); experiment: Binding affinity to MDM2 (unknown origin); in short: as §1
Sequence of E3 ubiquitin-protein ligase Mdm2 (Homo sapiens) (Q00987 whole entry, looked up): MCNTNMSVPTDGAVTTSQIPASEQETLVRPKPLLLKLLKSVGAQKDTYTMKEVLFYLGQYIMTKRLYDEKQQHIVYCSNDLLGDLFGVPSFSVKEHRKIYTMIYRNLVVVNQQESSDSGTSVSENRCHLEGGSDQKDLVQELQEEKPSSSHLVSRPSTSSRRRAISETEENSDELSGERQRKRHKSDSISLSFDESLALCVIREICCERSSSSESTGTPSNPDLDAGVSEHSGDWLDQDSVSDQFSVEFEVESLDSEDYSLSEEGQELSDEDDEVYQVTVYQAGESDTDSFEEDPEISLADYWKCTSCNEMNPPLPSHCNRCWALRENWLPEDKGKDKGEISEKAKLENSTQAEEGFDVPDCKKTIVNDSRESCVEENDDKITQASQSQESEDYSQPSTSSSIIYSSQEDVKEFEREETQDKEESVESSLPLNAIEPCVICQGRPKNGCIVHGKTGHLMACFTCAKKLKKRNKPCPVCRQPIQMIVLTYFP

NCI-H358 [15] = experiment: Induction of apoptosis in human NCI-H358 cells assessed as late apoptotic cells at 5 uM incubated for 24 hrs by Alexa Fluor 488 annexin V/propidium iodide staining based assay (reference value: […]); type: functional
NCI-H358 [16] = experiment: Induction of apoptosis in human NCI-H358 cells assessed as live cells at 5 uM incubated for 24 hrs by Alexa Fluor 488 annexin V/propidium iodide staining based assay (reference value: 87%); type: functional
NCI-H358 [17] = experiment: Induction of apoptosis in human NCI-H358 cells assessed as necrotic cells at 1 uM incubated for 24 hrs by Alexa Fluor 488 annexin V/propidium iodide staining based assay (reference value: 0.699%); type: functional
[18] = Drug distribution in human HeLa cells assessed as fluorescent puncta in cytoplasmic region at 5 uM incubated for 2 hrs by live-cell confocal microscopy; type: ADME, cell-based; in short: as §2
Homo sapiens = species on record: Homo sapiens; experiment: Binding affinity to glutathione-S-transferase (unknown origin); in short: as §1
A549 [19] = experiment: Antitumor activity against human A549 cells xenografted in mouse assessed as reduction in tumor growth at 5 mg/kg, iv administered for 9 days measured every other day; type: functional; design: scale not given: the % may be the effect or the level left; settings: time 9 day; in short: as §3
[20] = Drug distribution in human HeLa cells assessed as diffuse fluorescence throughout the entire cell volume at 5 uM incubated for 2 hrs by live-cell confocal microscopy; type: ADME, cell-based; in short: as §2
[21] = Drug distribution in human NCI-H358 cells assessed as accumulation in plasma membrane at 5 uM incubated for 2 hrs by live-cell confocal microscopy; type: ADME, cell membranes; settings: nci-h358, 2 h; in short: as §2

## C[C@@H](NC(=O)[C@H](Cc1ccccc1)NC(=O)[C@@H](CCCNC(=N)N)NC(=O)[C@H](CCCN)NC(=O)[C@@H]1CNC(=O)c2cc3cc(c2)C(=O)N[C@H](Cc2ccc4ccccc4c2)C(=O)N[C@@H](CO)C(=O)N[C@@H](CC(N)=O)C(=O)N[C@H](Cc2ccc4ccccc4c2)C(=O)N[C@@H](c2ccccc2)C(=O)N[C@@H](CCCCNC3=O)C(=O)N[C@H](Cc2ccccc2)C(=O)N[C@@H](CCC(N)=O)C(=O)N[C@H](CCCNC(=N)N)C(=O)N[C@@H](CCCNC(=N)N)C(=O)N1)C(N)=O ([d2Nal]SN[d2Nal][Phg]K[dF]Q[dR]R[Dap][Orn][dR]F[dA]-NH2; linker N-6-11 via Trimesoyl)
NCI-H358 [1]
  Activity: 8.91%
[2]
  Activity: inactive
NCI-H358 [3]
  Activity: 3.13%
[4]
  Drug uptake: Active
NCI-H358 [5]
  Activity: 80%
NCI-H358 [6]
  Activity: 15.4%
A549 [7]
  Activity: 35 mm3
NIH3T3
  EC50: ≥ 20 µM
NCI-H358 [8]
  Activity: 4.11%
[9]
  Activity: Non-Toxic
[10]
  Activity: inactive
Albumin
  Kd: 57 µM
[11]
  Drug uptake: Active
A549 [12]
  EC50: 0.5 µM
NCI-H358 [13]
  Activity: Active
[14]
  Activity: inactive
NCI-H358 [15]
  Activity: 29.1%
NCI-H358 [16]
  Activity: 55.1%
NCI-H358 [17]
  Activity: 0.226%
[18]
  Drug uptake: Active
Homo sapiens
  Activity: inactive
A549 [19]
  Activity: 100%
[20]
  Drug uptake: Active
[21]
  Drug uptake: Active
